Data taken from ChEMBL document CHEMBL1156759, “Identification and optimization of inhibitors of Trypanosomal cysteine proteases: cruzain, rhodesain, and TbCatB” (J Med Chem, 2010).
Calls of active or inactive are those of the source. The calls are words filed in the database; no cut-off is given here.

Experiments:
[1] = Inhibition of recombinant Trypanosoma brucei cathepsin B after 5 mins by spectrofluorimetric analysis
Procedure, shortened: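 Recombinant TbCatB at 258 nM in 100 mM sodium acetate pH 5.5, 5 mM DTT, 0.001% Triton X-100, preincubated with compound in DMSO for 5 min at room temperature. Z-Phe-Arg-AMC 10 μM added to start. Rate of fluorescence rise read at ex 355/em 460 nm; DMSO control wells; IC50 from curve fitting.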

Cruzipain [2] = biological target: T1, Cruzipain (Trypanosoma cruzi, UniProt P25779); experiment: Competitive inhibition of recombinant Trypanosoma cruzi cruzain by Lineweaver-Burke plot analysis
T1 sequence (P25779 whole entry): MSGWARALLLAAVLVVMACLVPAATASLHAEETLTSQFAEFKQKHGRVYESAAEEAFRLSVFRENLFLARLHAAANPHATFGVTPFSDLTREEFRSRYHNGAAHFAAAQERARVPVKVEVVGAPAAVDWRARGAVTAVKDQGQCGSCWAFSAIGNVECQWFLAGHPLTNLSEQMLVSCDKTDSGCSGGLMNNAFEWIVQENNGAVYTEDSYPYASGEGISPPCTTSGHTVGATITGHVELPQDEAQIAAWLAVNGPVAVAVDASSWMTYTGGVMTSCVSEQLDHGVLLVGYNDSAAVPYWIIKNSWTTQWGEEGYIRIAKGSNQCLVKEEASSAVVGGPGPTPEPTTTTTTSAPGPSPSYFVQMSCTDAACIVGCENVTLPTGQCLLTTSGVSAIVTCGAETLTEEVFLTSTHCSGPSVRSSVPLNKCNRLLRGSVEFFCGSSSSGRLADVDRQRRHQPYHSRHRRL

Cruzipain [3] = biological target: T1, Cruzipain; experiment: Inhibition of recombinant Trypanosoma cruzi cruzain after 5 mins by spectrofluorimetric analysis
Procedure, shortened: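 Recombinant cruzain at 4 nM (activated procruzain, anion-exchange purified) in 100 mM sodium acetate pH 5.5, 5 mM DTT, 0.001% Triton X-100. Preincubated 5 min at room temperature with compound in DMSO, then Z-Phe-Arg-AMC 10 μM. Fluorescence rate read at ex 355/em 460 nm; DMSO controls; IC50 by curve fitting.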

[4] = Inhibition of recombinant Trypanosoma brucei rhodesain after 5 mins by spectrofluorimetric analysis
Procedure, shortened: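 Recombinant rhodesain, 4 nM, preincubated 5 min at room temperature with compound (DMSO) in 100 mM sodium acetate pH 5.5, 5 mM DTT, 0.001% Triton X-100. Reaction started with 10 μM Z-Phe-Arg-AMC; rate of AMC fluorescence increase read at ex 355/em 460 nm. IC50 from curve fitting; DMSO-only wells as positive control.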

[5] = Inhibition of human Chymotrypsin
Procedure, shortened: (§1)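 Profiling panel run externally as 10-dose, 3-fold serial dilutions of compound. Protease activity followed as a time course of fluorescence increase from a fluorescently labeled peptide substrate. The initial linear slope (signal/min) was analysed.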

Procathepsin L = Procathepsin L (Homo sapiens, UniProt P07711); experiment: Inhibition of human Cathepsin L; procedure, shortened: as §1
Procathepsin L, sequence (P07711 whole entry): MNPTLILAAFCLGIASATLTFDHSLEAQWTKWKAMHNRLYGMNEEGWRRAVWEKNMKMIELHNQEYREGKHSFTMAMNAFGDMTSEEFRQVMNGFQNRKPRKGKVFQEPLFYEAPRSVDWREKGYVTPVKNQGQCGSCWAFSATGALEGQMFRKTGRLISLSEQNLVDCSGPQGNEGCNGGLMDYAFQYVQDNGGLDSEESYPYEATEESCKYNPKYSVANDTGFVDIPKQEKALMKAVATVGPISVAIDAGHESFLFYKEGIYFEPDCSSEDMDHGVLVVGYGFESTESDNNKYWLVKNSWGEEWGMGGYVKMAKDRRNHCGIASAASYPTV

Cathepsin G = Cathepsin G (Homo sapiens, UniProt P08311); experiment: Inhibition of human Cathepsin G; procedure, shortened: as §1
Cathepsin G, sequence (P08311 whole entry): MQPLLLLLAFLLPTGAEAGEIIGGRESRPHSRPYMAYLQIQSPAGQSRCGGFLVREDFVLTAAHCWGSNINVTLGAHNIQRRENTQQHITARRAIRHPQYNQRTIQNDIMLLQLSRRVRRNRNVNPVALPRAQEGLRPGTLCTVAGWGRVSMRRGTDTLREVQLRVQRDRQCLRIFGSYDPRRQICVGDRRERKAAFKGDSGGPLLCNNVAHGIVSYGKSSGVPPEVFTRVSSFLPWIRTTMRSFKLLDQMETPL

Neutrophil elastase = Neutrophil elastase (Homo sapiens, UniProt P08246); experiment: Inhibition of human Elastase; procedure, shortened: as §1
Neutrophil elastase, sequence (P08246 whole entry): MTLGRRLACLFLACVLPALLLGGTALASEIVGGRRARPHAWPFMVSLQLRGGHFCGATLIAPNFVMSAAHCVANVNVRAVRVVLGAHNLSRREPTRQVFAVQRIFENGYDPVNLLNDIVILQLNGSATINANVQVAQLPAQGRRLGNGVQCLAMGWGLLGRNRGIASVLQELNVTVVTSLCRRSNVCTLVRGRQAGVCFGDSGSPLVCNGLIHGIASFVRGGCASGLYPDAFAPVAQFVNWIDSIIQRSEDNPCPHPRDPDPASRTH

Cruzipain [6] = biological target: T1, Cruzipain; experiment: Inhibition of Trypanosoma cruzi cruzain after 15 mins; conditions: read-out: IC50
Procedure, shortened: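 Cruzain at 1.5 nM final in 100 mM acetate pH 5.5, 5 mM DTT, 0.01% Triton X-100; compounds as serial 2-fold dilutions pin-transferred in DMSO. 15 min room-temperature preincubation, then Z-FR-AMC 2 μM final. Kinetic fluorescence read at ex 340/em 450 nm. Percent inhibition from the first 60 s signal change versus no-enzyme and uninhibited controls (48 wells each).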

Caspase-4 = Caspase-4 (Homo sapiens, UniProt P49662); experiment: Inhibition of human Caspase 4; procedure, shortened: as §1
Caspase-4, sequence (P49662 81-270 limits assumed): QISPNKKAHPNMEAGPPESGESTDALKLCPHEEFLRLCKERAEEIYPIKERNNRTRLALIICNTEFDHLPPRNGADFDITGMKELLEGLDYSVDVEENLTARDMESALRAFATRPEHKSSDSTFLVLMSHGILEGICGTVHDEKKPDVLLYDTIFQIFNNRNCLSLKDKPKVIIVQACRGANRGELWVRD
Caspase-4, sequence (P49662 290-377 limits assumed): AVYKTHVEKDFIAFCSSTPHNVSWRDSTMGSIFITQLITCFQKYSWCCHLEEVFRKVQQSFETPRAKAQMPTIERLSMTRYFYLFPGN

Cathepsin S = Cathepsin S (Homo sapiens, UniProt P25774); experiment: Inhibition of human Cathepsin S; procedure, shortened: as §1
Cathepsin S, sequence (P25774 whole entry): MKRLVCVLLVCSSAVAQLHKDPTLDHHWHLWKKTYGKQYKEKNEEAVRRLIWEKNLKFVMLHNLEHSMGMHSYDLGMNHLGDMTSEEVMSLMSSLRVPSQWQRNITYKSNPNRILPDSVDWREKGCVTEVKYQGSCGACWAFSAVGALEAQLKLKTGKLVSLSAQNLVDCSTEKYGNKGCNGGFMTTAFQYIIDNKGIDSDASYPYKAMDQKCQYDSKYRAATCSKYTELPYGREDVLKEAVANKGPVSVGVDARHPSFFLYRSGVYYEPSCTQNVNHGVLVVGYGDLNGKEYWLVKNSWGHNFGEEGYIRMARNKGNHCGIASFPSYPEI

Beta-secretase 1 = Beta-secretase 1 (Homo sapiens, UniProt P56817); experiment: Inhibition of human BACE1; procedure, shortened: as §1
Papain = biological target: T2, Papain (Carica papaya, UniProt P00784); experiment: Inhibition of papaya papain; procedure, shortened: as §1
T2 sequence (P00784 whole entry): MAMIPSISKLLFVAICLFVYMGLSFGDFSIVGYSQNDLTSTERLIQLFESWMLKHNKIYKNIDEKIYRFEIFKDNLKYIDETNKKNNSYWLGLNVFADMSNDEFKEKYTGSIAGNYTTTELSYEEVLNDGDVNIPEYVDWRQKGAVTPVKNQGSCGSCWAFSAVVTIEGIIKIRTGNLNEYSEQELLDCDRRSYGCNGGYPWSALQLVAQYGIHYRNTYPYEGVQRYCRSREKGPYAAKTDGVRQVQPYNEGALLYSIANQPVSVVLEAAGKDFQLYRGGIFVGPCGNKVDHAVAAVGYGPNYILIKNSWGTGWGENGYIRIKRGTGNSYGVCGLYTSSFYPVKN

Cathepsin K = biological target: T3, Cathepsin K (Homo sapiens, UniProt P43235); experiment: Inhibition of human Cathepsin K/O2; procedure, shortened: as §1
T3 sequence (P43235 whole entry): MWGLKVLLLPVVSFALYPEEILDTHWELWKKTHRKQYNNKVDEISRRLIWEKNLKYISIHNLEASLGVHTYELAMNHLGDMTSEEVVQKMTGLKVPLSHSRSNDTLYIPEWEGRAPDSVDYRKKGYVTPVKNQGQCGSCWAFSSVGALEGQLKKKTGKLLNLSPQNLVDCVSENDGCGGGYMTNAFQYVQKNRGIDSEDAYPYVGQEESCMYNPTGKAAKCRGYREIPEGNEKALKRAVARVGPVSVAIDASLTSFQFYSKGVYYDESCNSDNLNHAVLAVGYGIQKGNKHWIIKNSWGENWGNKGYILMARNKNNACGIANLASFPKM

Kallikrein-4 = Kallikrein-4 (Homo sapiens, UniProt Q9Y5K2); experiment: Inhibition of human Kallikrein 4; procedure, shortened: as §1
Kallikrein-4, sequence (Q9Y5K2 whole entry): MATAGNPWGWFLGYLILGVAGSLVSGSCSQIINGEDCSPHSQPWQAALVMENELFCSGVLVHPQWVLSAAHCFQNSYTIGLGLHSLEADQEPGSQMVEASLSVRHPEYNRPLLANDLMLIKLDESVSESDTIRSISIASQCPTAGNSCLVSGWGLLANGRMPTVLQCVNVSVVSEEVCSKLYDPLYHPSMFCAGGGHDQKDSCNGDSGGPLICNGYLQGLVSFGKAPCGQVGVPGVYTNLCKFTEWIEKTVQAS

Pro-cathepsin H = biological target: T4, Pro-cathepsin H (Homo sapiens, UniProt P09668); experiment: Inhibition of human Cathepsin H; procedure, shortened: as §1
T4 sequence (P09668 whole entry): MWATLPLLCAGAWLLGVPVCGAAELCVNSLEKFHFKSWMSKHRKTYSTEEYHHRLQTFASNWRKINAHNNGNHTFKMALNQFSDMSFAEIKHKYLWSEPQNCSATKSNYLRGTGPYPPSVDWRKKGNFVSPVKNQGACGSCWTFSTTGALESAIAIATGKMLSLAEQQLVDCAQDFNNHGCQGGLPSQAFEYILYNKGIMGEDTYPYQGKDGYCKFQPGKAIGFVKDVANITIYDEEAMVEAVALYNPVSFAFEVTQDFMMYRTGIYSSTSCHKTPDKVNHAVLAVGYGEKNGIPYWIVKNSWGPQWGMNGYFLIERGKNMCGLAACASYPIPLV

Proteinase K = Proteinase K (Engyodontium album, UniProt P06873); experiment: Inhibition of human Proteinase K; design: species or system Parengyodontium album; procedure, shortened: as §1
Proteinase K, sequence (P06873 whole entry): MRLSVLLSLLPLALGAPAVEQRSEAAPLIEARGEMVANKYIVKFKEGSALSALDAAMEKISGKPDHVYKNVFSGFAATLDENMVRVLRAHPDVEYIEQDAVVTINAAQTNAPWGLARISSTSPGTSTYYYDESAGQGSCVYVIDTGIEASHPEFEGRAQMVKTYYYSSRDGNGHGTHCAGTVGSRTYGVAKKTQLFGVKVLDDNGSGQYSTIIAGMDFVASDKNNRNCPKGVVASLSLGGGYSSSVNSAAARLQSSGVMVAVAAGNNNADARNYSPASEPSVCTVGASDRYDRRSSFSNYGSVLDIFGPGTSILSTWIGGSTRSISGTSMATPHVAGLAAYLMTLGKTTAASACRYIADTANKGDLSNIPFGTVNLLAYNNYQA

Cathepsin L2 = biological target: T5, Cathepsin L2 (Homo sapiens, UniProt O60911); experiment: Inhibition of human Cathepsin V; procedure, shortened: as §1
T5 sequence (O60911 whole entry): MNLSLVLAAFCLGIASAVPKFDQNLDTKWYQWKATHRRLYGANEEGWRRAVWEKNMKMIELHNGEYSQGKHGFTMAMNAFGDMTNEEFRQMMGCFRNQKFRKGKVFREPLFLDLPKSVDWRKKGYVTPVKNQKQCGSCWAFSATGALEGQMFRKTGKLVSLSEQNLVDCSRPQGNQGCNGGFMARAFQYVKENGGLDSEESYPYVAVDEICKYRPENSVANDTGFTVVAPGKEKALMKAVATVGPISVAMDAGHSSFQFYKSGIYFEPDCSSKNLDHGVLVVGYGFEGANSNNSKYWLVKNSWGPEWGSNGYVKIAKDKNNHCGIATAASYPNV

Trypanosoma cruzi [7] = experiment: Antitrypanosomal activity against Trypanosoma cruzi Y trypomastigotes infected in mouse J774 cells at 10 uM after 27 days medium replaced every 48 hrs; format: functional, organism-based
Procedure, shortened: (§2)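 Irradiated (1000 rad) J774 macrophages plated overnight, infected 2 h with Y strain trypomastigotes, parasites removed, then cultured in RPMI-1640 with compound (n = 3); untreated infected and 10 μM K777 controls per experiment. Medium replaced every 48 h over 27 days; daily phase-contrast microscopy (400×) for free trypomastigotes and host toxicity; cultures kept 14 further days to confirm cure.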

[8] = biological target: Matrix metalloproteinase-14 (Homo sapiens, UniProt P50281); experiment: Inhibition of human MMP14; procedure, shortened: as §1
Cathepsin B = Cathepsin B (Homo sapiens, UniProt P07858); experiment: Inhibition of human Cathepsin B; procedure, shortened: as §1
Cathepsin Z = Cathepsin Z (Homo sapiens, UniProt Q9UBR2); experiment: Inhibition of human Cathepsin X/Z; procedure, shortened: as §1
Cathepsin Z, sequence (Q9UBR2 whole entry): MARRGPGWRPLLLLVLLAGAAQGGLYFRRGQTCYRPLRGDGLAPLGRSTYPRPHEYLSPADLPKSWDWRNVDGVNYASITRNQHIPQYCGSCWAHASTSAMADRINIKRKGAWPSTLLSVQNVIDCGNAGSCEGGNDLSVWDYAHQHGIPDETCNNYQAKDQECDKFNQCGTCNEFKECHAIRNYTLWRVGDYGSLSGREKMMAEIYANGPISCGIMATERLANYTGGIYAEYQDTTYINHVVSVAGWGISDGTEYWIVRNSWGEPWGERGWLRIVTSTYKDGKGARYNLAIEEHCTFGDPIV

Dipeptidyl peptidase 1 = Dipeptidyl peptidase 1 (Homo sapiens, UniProt P53634); experiment: Inhibition of human Cathepsin C; procedure, shortened: as §1
Dipeptidyl peptidase 1, sequence (P53634 25-134 limits assumed): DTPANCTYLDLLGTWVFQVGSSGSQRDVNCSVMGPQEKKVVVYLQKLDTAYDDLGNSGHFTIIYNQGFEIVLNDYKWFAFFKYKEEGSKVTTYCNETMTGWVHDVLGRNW
Dipeptidyl peptidase 1, sequence (P53634 231-394 limits assumed): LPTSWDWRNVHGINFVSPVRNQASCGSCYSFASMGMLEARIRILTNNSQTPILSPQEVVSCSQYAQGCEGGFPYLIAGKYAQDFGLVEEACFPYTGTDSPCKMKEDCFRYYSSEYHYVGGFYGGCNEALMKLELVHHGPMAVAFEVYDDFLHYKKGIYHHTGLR
Dipeptidyl peptidase 1, sequence (P53634 395-463 limits assumed): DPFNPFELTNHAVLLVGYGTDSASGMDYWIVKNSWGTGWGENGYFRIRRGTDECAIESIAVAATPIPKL

Canis familiaris = organism: Canis familiaris; experiment: Toxicity in dog; format: organism-based, Canis lupus familiaris; conditions: in vivo
[9] = Inhibition of human Proteinase A; procedure, shortened: as §1
[10] = biological target: Disintegrin and metalloproteinase domain-containing protein 17 (Homo sapiens, UniProt P78536); experiment: Inhibition of human TACE; procedure, shortened: as §1
Disintegrin and metalloproteinase domain-containing protein 17, sequence (P78536 whole entry, the tested form may be a part): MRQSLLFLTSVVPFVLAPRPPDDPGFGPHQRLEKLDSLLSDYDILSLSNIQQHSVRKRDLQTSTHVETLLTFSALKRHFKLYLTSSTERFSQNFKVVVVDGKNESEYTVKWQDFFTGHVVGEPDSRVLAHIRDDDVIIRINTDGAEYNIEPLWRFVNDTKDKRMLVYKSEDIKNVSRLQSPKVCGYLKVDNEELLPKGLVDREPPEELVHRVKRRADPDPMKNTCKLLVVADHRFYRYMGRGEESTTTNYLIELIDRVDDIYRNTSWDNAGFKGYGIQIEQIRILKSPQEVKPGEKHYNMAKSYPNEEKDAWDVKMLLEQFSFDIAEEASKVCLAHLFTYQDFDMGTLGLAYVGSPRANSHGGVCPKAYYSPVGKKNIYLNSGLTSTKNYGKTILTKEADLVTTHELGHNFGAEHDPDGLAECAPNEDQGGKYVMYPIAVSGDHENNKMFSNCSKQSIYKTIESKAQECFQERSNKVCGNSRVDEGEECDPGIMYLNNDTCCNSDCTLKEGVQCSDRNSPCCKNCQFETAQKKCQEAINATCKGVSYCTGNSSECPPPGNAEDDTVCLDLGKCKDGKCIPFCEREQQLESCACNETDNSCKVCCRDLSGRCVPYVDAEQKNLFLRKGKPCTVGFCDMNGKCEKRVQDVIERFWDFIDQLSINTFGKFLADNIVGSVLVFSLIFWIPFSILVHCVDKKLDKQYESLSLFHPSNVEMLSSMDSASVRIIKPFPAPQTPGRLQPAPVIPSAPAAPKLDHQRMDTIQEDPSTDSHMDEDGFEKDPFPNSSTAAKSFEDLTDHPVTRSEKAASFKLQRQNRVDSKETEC

Mus musculus = organism: Mus musculus; experiment: Toxicity in mouse; format: organism-based; conditions: in vivo
Rattus norvegicus = organism: Rattus norvegicus; experiment: Toxicity in rat; format: organism-based; conditions: in vivo
Caspase-1 = Caspase-1 (Homo sapiens, UniProt P29466); experiment: Inhibition of human Caspase 1; procedure, shortened: as §1
[11] = Inhibition of human CCC1s; procedure, shortened: as §1
Trypanosoma cruzi [12] = experiment: Antitrypanosomal activity against Trypanosoma cruzi Y trypomastigotes infected in mouse J774 cells at 1 uM after 27 days medium replaced every 48 hrs; format: functional, organism-based; procedure, shortened: as §2
J774 [13] = experiment: Cytotoxicity against mouse J774 cells at 5 uM; format: cell-based; conditions: j774, 5 µM
Procedure, shortened: (§3)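 Irradiated (1000 rad) J774 macrophages plated overnight and infected 2 h with Y strain T. cruzi trypomastigotes. After parasite removal, cultured in RPMI-1640 with compound (n = 3), medium changed every 48 h, for 27 days. Toxicity to host cells (granulation, detachment, death) scored daily by phase-contrast microscopy at 400×.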

J774 [14] = experiment: Cytotoxicity against mouse J774 cells at 10 uM; format: cell-based; conditions: j774, 10 µM; procedure, shortened: as §3
[15] = biological target: Tissue-type plasminogen activator (Homo sapiens, UniProt P00750); experiment: Inhibition of human tPA; procedure, shortened: as §1
Caspase-14 = Caspase-14 (Homo sapiens, UniProt P31944); experiment: Inhibition of human Caspase 14; procedure, shortened: as §1
Caspase-14, sequence (P31944 6-146 limits assumed): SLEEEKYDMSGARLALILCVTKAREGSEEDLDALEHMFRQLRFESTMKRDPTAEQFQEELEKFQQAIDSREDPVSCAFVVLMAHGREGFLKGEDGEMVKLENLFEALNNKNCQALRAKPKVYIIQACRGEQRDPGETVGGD
Caspase-14, sequence (P31944 153-242 limits assumed): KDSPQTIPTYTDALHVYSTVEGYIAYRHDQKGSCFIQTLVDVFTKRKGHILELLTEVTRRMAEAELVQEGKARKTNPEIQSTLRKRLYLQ

Caspase-6 = Caspase-6 (Homo sapiens, UniProt P55212); experiment: Inhibition of human Caspase 6; procedure, shortened: as §1
Caspase-6, sequence (P55212 24-179 limits assumed): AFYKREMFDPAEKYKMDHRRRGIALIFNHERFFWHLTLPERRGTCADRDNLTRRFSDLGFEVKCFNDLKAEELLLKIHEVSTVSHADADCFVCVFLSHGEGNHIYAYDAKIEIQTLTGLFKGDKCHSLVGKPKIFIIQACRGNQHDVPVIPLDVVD
Caspase-6, sequence (P55212 194-293 limits assumed): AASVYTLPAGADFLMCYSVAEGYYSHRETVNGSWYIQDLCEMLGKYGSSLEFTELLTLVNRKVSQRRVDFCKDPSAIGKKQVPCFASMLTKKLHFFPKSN

Caspase-5 = Caspase-5 (Homo sapiens, UniProt P51878); experiment: Inhibition of human Caspase 5; procedure, shortened: as §1

| SMILES | IC50 [1] | IC50 (Cruzipain [3]) | IC50 [4] | IC50 (Procathepsin L) | IC50 (Cruzipain [6]) | IC50 (Caspase-4) | IC50 (Cathepsin S) | IC50 (Papain) | IC50 (Cathepsin K) | IC50 (Kallikrein-4) | IC50 (Pro-cathepsin H) | IC50 (Cathepsin L2) | IC50 [8] | IC50 (Cathepsin B) | IC50 (Cathepsin Z) | IC50 (Dipeptidyl peptidase 1) | Activity (Canis familiaris) | Activity (Mus musculus) | Activity (Rattus norvegicus) | Activity (Trypanosoma cruzi [12]) | other results |
| --- | --- | --- | --- | --- | --- | --- | --- | --- | --- | --- | --- | --- | --- | --- | --- | --- | --- | --- | --- | --- | --- |
| N#Cc1nc(N)nc(N(c2ccccc2)c2ccccc2)n1 | > 1000 nM | 70 nM | > 10000 nM |  |  |  |  |  |  |  |  |  |  |  |  |  |  |  |  |  | Ki (Cruzipain [2]): 180 nM |
| N#Cc1nc(Nc2cc(F)cc(F)c2)c2ncn(CC(F)F)c2n1 |  |  |  | 7940 nM | 13 nM |  |  |  |  |  |  |  |  |  |  |  |  |  |  |  | pIC50 [5]: 4.19; IC50 (Cathepsin G): 148000 nM; IC50 (Neutrophil elastase): 85100 nM |
| CCn1cnc2c(Nc3cc(F)cc(F)c3)nc(C#N)nc21 | 6000 nM | 0.2 nM | < 6 nM | 117 nM | 10 nM | 33100 nM | 15.8 nM | 44.7 nM | 23.4 nM | 14500 nM | 126 nM | 240 nM | 72400 nM | 10700 nM | 933 nM | 34.7 nM | Non-toxic | Non-toxic | Non-toxic |  | IC50 (Beta-secretase 1): 63100 nM; IC50 (Proteinase K): 74100 nM; Activity (Trypanosoma cruzi [7]): inactive; pIC50 [9]: 4.19; IC50 [10]: 74100 nM |
| CCNc1nc(C#N)nc2c1ncn2-c1cc(F)cc(F)c1 |  |  |  | 562 nM | 251 nM |  | 105 nM | 33.1 nM | 50.1 nM | 178000 nM | 646 nM | 70800 nM | 135000 nM |  | 316 nM | 589 nM | Non-toxic | Non-toxic | Non-toxic |  | IC50 (Caspase-1): 70800 nM; pIC50 [11]: 4.3 |
| N#Cc1nc(Nc2cccc(Br)c2)nc(NC2CCCC2)n1 | > 100000 nM | 2 nM | 6 nM |  | 100 nM |  |  |  |  |  |  |  |  |  |  |  |  |  |  | inactive | Activity (J774 [13]): Toxic; Activity (J774 [14]): Toxic |
| N#Cc1nc(Nc2cc(F)cc(F)c2)nc(NC2CCCC2)n1 | 4000 nM | 4 nM | 5 nM | 204 nM | 63 nM | 8130 nM | 5620 nM | 389 nM | 20.4 nM |  | 16200 nM | 182 nM |  | 10000 nM | 3160 nM |  | Non-toxic | Non-toxic | Non-toxic | inactive | IC50 [15]: 1290 nM; Activity (J774 [13]): Toxic; IC50 (Caspase-14): 9120 nM; Activity (J774 [14]): Toxic; IC50 (Caspase-6): 3550 nM; IC50 (Caspase-5): 13500 nM |
